From ChEMBL document CHEMBL5260822, “Structure-based design and synthesis of 2,4-diaminopyrimidines as EGFR L858R/T790M selective inhibitors for NSCLC” (Eur J Med Chem, 2017)

Assays:
Homo sapiens = species on record: Homo sapiens; assay: Selectivity ratio, ratio of IC50 for inhibition of wild type EGFR (unknown origin) to IC50 for inhibition of EGFR L858R/T790M mutant (unknown origin)
Outline: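 EGFR WT and L858R/T790M kinase domains expressed in a baculovirus system and purified on Ni-NTA. Kinase activity measured by ELISA-based EGFR tyrosine kinase assay; at least three independent determinations, mean ± SD.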

[1] = biological target: Epidermal growth factor receptor (Homo sapiens, UniProt P00533, L858R/T790M); assay: Inhibition of EGFR L858R/T790M mutant (unknown origin) expressed in baculovirus expression system by ELISA
Epidermal growth factor receptor (Homo sapiens, UniProt P00533, L858R/T790M), sequence (P00533 25-1210 T790M/L858R limits assumed): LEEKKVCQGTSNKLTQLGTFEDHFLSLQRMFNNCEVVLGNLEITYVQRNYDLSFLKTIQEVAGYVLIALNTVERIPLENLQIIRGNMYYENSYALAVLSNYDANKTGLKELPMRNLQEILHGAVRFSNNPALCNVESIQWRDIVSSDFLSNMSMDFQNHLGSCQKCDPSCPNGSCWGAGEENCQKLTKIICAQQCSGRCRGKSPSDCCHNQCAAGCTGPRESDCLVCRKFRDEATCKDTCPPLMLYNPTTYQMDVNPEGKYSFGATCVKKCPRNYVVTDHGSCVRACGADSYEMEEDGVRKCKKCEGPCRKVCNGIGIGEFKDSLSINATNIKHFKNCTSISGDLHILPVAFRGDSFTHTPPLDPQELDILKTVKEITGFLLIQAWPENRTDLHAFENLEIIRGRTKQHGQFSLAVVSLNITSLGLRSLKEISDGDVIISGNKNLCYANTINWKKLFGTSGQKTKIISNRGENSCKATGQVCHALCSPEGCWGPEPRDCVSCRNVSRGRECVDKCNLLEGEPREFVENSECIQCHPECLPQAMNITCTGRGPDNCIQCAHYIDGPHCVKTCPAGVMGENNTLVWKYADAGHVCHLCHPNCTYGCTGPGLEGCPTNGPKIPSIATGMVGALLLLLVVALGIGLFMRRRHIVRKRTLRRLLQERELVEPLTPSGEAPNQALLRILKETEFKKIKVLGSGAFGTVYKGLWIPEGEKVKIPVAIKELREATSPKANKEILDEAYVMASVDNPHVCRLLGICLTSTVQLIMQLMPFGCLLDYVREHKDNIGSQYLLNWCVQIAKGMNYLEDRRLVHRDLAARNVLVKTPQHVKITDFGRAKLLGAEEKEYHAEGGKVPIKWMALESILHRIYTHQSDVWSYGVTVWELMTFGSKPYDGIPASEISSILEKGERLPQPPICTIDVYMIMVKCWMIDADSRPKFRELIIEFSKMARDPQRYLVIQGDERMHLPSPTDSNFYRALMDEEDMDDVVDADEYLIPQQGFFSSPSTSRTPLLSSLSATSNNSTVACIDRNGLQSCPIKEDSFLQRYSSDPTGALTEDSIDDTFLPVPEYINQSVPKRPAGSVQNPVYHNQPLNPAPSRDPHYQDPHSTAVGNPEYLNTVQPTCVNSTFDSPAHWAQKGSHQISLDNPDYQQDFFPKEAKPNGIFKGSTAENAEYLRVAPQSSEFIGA

[2] = biological target: Epidermal growth factor receptor (Homo sapiens, UniProt P00533); assay: Inhibition of wild type EGFR (unknown origin) expressed in baculovirus expression system by ELISA
Epidermal growth factor receptor (Homo sapiens, UniProt P00533), sequence (P00533 whole entry): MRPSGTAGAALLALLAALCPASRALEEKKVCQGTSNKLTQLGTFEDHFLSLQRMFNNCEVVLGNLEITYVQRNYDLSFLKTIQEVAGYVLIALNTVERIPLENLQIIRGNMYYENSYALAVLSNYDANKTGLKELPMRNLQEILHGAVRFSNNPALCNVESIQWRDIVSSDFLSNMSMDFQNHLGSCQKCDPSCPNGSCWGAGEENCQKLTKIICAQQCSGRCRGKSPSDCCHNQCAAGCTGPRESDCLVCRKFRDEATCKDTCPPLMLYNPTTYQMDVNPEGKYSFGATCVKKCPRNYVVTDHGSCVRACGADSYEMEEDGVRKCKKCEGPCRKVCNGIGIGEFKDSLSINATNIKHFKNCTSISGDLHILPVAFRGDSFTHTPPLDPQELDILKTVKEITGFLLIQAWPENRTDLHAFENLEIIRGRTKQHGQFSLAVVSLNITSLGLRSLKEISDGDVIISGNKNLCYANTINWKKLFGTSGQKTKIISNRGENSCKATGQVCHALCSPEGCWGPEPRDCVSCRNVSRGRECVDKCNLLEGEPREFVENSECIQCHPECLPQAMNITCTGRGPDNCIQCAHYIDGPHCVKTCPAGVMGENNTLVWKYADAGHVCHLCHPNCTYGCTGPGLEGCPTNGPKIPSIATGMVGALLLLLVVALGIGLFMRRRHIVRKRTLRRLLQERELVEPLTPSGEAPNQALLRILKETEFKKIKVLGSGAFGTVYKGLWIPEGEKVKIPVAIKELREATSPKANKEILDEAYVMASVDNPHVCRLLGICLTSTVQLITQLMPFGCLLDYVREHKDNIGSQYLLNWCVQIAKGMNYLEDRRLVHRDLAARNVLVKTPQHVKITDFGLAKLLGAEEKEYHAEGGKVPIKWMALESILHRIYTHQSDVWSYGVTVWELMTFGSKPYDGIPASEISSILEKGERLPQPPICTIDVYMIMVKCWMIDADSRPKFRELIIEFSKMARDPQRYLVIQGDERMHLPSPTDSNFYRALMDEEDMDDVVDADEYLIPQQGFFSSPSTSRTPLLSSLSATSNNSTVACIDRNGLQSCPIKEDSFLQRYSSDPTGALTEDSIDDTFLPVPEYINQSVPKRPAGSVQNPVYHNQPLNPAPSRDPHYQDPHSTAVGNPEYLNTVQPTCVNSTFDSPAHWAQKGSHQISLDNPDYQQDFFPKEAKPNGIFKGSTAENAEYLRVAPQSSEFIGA

[3] = biological target: Epidermal growth factor receptor (Homo sapiens, UniProt P00533, T790M); assay: Inhibition of EGFR T790M mutant (unknown origin) expressed in baculovirus expression system by ELISA
Epidermal growth factor receptor (Homo sapiens, UniProt P00533, T790M), sequence (P00533 25-1210 T790M limits assumed): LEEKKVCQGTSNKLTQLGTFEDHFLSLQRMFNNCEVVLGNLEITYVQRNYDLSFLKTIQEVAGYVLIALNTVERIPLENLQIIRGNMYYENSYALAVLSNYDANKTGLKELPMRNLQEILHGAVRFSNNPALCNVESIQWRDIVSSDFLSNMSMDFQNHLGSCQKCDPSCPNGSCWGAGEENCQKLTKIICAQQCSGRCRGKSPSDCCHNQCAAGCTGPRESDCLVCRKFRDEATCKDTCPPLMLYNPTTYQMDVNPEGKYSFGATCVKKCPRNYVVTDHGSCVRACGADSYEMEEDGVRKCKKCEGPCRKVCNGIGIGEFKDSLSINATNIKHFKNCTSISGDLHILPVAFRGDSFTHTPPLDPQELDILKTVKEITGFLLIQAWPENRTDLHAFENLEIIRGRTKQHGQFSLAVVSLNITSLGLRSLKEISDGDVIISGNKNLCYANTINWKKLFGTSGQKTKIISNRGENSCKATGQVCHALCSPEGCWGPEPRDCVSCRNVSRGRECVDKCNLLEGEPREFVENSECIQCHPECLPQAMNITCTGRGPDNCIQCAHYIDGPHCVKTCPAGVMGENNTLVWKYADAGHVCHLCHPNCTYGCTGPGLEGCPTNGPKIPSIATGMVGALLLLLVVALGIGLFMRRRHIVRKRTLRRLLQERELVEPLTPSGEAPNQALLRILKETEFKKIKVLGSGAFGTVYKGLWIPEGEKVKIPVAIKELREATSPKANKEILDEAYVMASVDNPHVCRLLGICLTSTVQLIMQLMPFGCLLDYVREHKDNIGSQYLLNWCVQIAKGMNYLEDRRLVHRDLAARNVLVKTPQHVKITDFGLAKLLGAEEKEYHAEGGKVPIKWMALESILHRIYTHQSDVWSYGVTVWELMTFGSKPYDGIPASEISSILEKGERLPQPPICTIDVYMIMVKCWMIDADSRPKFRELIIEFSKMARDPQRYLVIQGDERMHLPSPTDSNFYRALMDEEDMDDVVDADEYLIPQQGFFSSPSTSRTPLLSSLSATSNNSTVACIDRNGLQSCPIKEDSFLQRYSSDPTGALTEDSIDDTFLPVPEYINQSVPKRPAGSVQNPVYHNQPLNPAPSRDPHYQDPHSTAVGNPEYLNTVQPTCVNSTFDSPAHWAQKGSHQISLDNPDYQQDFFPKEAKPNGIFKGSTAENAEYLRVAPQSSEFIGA

NCI-H1975 = assay: Antiproliferative activity against human NCI-H1975 cells harboring EGFR L858R/T790M double mutant assessed as inhibition of cell proliferation incubated for 72 hrs by sulforhodamine B colorimetric assay; assay type: functional, cell-based; settings: NCI-H1975, 72 h
A-431 = assay: Antiproliferative activity against human A-431 cells harboring wild type EGFR assessed as inhibition of cell proliferation incubated for 72 hrs by sulforhodamine B colorimetric assay; assay type: functional, cell-based; settings: A-431, 72 h

SMILES | Ratio IC50 (Homo sapiens) | IC50 [1] | IC50 [2] | IC50 [3] | IC50 (NCI-H1975) | IC50 (A-431)
CC(=O)N1CCc2cc(Nc3nc(Nc4ccc(N5CCN(C)CC5)cc4)ncc3Br)ccc21 | 2 | 6000 nM | 14300 nM |  |  | 
Cc1cnc(Nc2ccc(N3CCN(C)CC3)cc2)nc1Nc1ccc2[nH]ccc2c1 |  | 171 nM | > 1000 nM | 197 nM |  | 
CN1CCN(c2ccc(Nc3ncc(F)c(Nc4ccc5[nH]ccc5c4)n3)cc2)CC1 |  | 181 nM | > 1000 nM | 232 nM |  | 
C=CC(=O)Nc1cc(Nc2ncc(Br)c(Nc3ccc4c(c3)CCC4)n2)ccc1N1CCN(C)CC1 |  | 27.7 nM | 466 nM |  | 306 nM | 135 nM
CN1CCN(c2ccc(Nc3ncc(Br)c(Nc4ccc5c(c4)CCC5)n3)cc2)CC1 | 194 | 35 nM | 6800 nM |  |  | 
CC(=O)N1CCc2ccc(Nc3nc(Nc4ccc(N5CCN(C)CC5)cc4)ncc3Br)cc21 |  | 8600 nM | 5700 nM |  |  | 
CN1CCN(c2ccc(Nc3ncc([N+](=O)[O-])c(Nc4ccc5[nH]ccc5c4)n3)cc2)CC1 |  | 906 nM | > 1000 nM | > 1000 nM |  | 
CN1CCN(c2ccc(Nc3ncc(Br)c(Nc4ccc5cn[nH]c5c4)n3)cc2)CC1 | 26 | 43 nM | 1100 nM |  |  | 
C=CC(=O)Nc1cccc(Oc2nc(Nc3ccc(N4CCN(C)CC4)cc3OC)ncc2Cl)c1 |  |  |  |  | 128 nM | 1300 nM
C=CC(=O)Nc1cc(Nc2ncc(Br)c(Nc3ccc4ccn(C)c4c3)n2)ccc1N1CCN(C)CC1 |  |  |  |  | 190 nM | 200 nM
COc1cnc(Nc2ccc(N3CCN(C)CC3)cc2)nc1Nc1ccc2[nH]ccc2c1 |  | 155 nM | > 1000 nM | 224 nM |  | 
CN1CCN(c2ccc(Nc3nccc(Nc4ccc5[nH]ccc5c4)n3)cc2)CC1 |  | 220 nM | 49 nM | 100 nM |  | 
CN1CCN(c2ccc(Nc3ncc(Br)c(Nc4ccc5[nH]ccc5c4)n3)cc2)CC1 | 23 | 35 nM | > 1000 nM | 53 nM |  | 
CN1CCN(c2ccc(Nc3ncc(Br)c(Nc4ccc5ccn(C)c5c4)n3)cc2)CC1 | 62 | 21 nM | 1300 nM |  |  | 
CN1CCN(c2ccc(Nc3ncc(Br)c(Nc4ccc5cc[nH]c5c4)n3)cc2)CC1 | 74 | 19 nM | 1400 nM |  |  | 
CN1CCN(c2ccc(Nc3ncc(C(F)(F)F)c(Nc4ccc5[nH]ccc5c4)n3)cc2)CC1 |  | 121 nM | > 1000 nM | 102 nM |  | 
CN1CCN(c2ccc(Nc3ncc(Br)c(Nc4ccc5[nH]ncc5c4)n3)cc2)CC1 | 10 | 39 nM | 393 nM |  |  | 
CN1CCN(c2ccc(Nc3ncc(Cl)c(Nc4ccc5[nH]ccc5c4)n3)cc2)CC1 |  | 46 nM | 557 nM | 105 nM |  | 
CN1CCN(c2ccc(Nc3ncc(Br)c(Nc4ccc5nccnc5c4)n3)cc2)CC1 | 2 | 236 nM | 408 nM |  |  | 
C=CC(=O)Nc1cc(Nc2ncc(Br)c(Nc3ccc4c(c3)CCC4)n2)ccc1N(C)CCN(C)C |  | 0.6 nM | 26.2 nM |  | 106 nM | 256 nM
C=CC(=O)Nc1cc(Nc2ncc(Br)c(Nc3ccc4cc[nH]c4c3)n2)ccc1N(C)CCN(C)C |  | 200 nM | 8.7 nM |  | 111 nM | 143 nM
CN1CCN(c2ccc(Nc3ncc(Br)c(Nc4ccc5[nH]c(Cc6cccc(F)c6)cc5c4)n3)cc2)CC1 | 7 | 49 nM | 325 nM |  |  | 
C=CC(=O)Nc1cc(Nc2ncc(Br)c(Nc3ccc4cc[nH]c4c3)n2)ccc1N1CCN(C)CC1 |  | 16.4 nM | 234 nM |  | 451 nM | 108 nM
CN1CCN(c2ccc(Nc3ncc(Br)c(Nc4ccc5ncccc5c4)n3)cc2)CC1 |  | 7800 nM | > 10000 nM |  |  | 
